Data published in ChEMBL document CHEMBL5058577, “EUbOPEN Chemogenomics Library 2 (Multiplex)” (2022).

Test system: U2OS
Assay: Multiplex assay against U2OS
Type: toxicity, cell-based
Details: human
Procedure, shortened: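 Compound was added to live cells that had been stained at seeding with Hoechst33342, BioTracker Green Microtubule Cytoskeleton Dye, MitoTracker Red and Annexin V Alexa Fluor 680, and imaging followed on a CQ1 microscope at 37°C and 5% CO2. CellPathfinder machine-learning gating divided cells into Hoechst high-intensity objects or normal cells, normal cells into healthy, pyknosed or fragmented nuclei, and pyknosed cells into mitotic or apoptotic. Tubulin, mitochondrial-mass and membrane-permeability phenotypes are per cents of healthy-nucleus cells.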

[1] = 12 h, 1 µM, compound concentration 1 uM, replicate 1
[2] = 12 h, 1 µM, compound concentration 1 uM, replicate 2
[3] = 12 h, 10 µM, compound concentration 10 uM, replicate 1
[4] = 12 h, 10 µM, compound concentration 10 uM, replicate 2
[5] = 24 h, 1 µM, compound concentration 1 uM, replicate 1
[6] = 24 h, 1 µM, compound concentration 1 uM, replicate 2
[7] = 24 h, 10 µM, compound concentration 10 uM, replicate 1
[8] = 24 h, 10 µM, compound concentration 10 uM, replicate 2
[9] = 48 h, 1 µM, compound concentration 1 uM, replicate 1
[10] = 48 h, 1 µM, compound concentration 1 uM, replicate 2
[11] = 48 h, 10 µM, compound concentration 10 uM, replicate 1
[12] = 48 h, 10 µM, compound concentration 10 uM, replicate 2

## O=C(NCCN1CCC(n2c(=O)[nH]c3cc(Cl)ccc32)CC1)c1ccc(F)cc1 [HALOPEMIDE]
[1]
  Population Apoptotic (%): 95%
  Population Fragmented Nuclei (%): 24%
  Population Healthy Nuclei (%): 65%
  Population Hoechst High Intensity Objects (%): 1%
  Population Membrane Permeable-Phenotype (%): 6%
  Population Mitochondria Different-Phenotype (%): 1%
  Population Mitotic Cells (%): 4%
  Population Normal (%): 98%
  Population Pyknosed Nuclei (%): 10%
  Population Tubulin-Different-Phenotype (%): 2%
  Total Cell Count: 209
[2]
  Population Apoptotic (%): 50%
  Population Fragmented Nuclei (%): 13%
  Population Healthy Nuclei (%): 79%
  Population Hoechst High Intensity Objects (%): 0%
  Population Membrane Permeable-Phenotype (%): 7%
  Population Mitochondria Different-Phenotype (%): 2%
  Population Mitotic Cells (%): 50%
  Population Normal (%): 100%
  Population Pyknosed Nuclei (%): 7%
  Population Tubulin-Different-Phenotype (%): 3%
  Total Cell Count: 105
[3]
  Population Apoptotic (%): 68%
  Population Fragmented Nuclei (%): 19%
  Population Healthy Nuclei (%): 65%
  Population Hoechst High Intensity Objects (%): 4%
  Population Membrane Permeable-Phenotype (%): 23%
  Population Mitochondria Different-Phenotype (%): 11%
  Population Mitotic Cells (%): 31%
  Population Normal (%): 95%
  Population Pyknosed Nuclei (%): 15%
  Population Tubulin-Different-Phenotype (%): 15%
  Total Cell Count: 244
[4]
  Population Apoptotic (%): 61%
  Population Fragmented Nuclei (%): 12%
  Population Healthy Nuclei (%): 78%
  Population Hoechst High Intensity Objects (%): 1%
  Population Membrane Permeable-Phenotype (%): 26%
  Population Mitochondria Different-Phenotype (%): 32%
  Population Mitotic Cells (%): 38%
  Population Normal (%): 98%
  Population Pyknosed Nuclei (%): 8%
  Population Tubulin-Different-Phenotype (%): 27%
  Total Cell Count: 152
[5]
  Population Apoptotic (%): 91%
  Population Fragmented Nuclei (%): 22%
  Population Healthy Nuclei (%): 68%
  Population Hoechst High Intensity Objects (%): 1%
  Population Membrane Permeable-Phenotype (%): 6%
  Population Mitochondria Different-Phenotype (%): 1%
  Population Mitotic Cells (%): 8%
  Population Normal (%): 98%
  Population Pyknosed Nuclei (%): 9%
  Population Tubulin-Different-Phenotype (%): 1%
  Total Cell Count: 241
[6]
  Population Apoptotic (%): 81%
  Population Fragmented Nuclei (%): 15%
  Population Healthy Nuclei (%): 72%
  Population Hoechst High Intensity Objects (%): 0%
  Population Membrane Permeable-Phenotype (%): 10%
  Population Mitochondria Different-Phenotype (%): 3%
  Population Mitotic Cells (%): 18%
  Population Normal (%): 99%
  Population Pyknosed Nuclei (%): 12%
  Population Tubulin-Different-Phenotype (%): 8%
  Total Cell Count: 132
[7]
  Population Apoptotic (%): 75%
  Population Fragmented Nuclei (%): 17%
  Population Healthy Nuclei (%): 64%
  Population Hoechst High Intensity Objects (%): 2%
  Population Membrane Permeable-Phenotype (%): 15%
  Population Mitochondria Different-Phenotype (%): 10%
  Population Mitotic Cells (%): 25%
  Population Normal (%): 97%
  Population Pyknosed Nuclei (%): 18%
  Population Tubulin-Different-Phenotype (%): 7%
  Total Cell Count: 271
[8]
  Population Apoptotic (%): 63%
  Population Fragmented Nuclei (%): 16%
  Population Healthy Nuclei (%): 71%
  Population Hoechst High Intensity Objects (%): 3%
  Population Membrane Permeable-Phenotype (%): 26%
  Population Mitochondria Different-Phenotype (%): 23%
  Population Mitotic Cells (%): 36%
  Population Normal (%): 96%
  Population Pyknosed Nuclei (%): 12%
  Population Tubulin-Different-Phenotype (%): 21%
  Total Cell Count: 159
[9]
  Population Apoptotic (%): 68%
  Population Fragmented Nuclei (%): 16%
  Population Healthy Nuclei (%): 75%
  Population Hoechst High Intensity Objects (%): 2%
  Population Membrane Permeable-Phenotype (%): 4%
  Population Mitochondria Different-Phenotype (%): 2%
  Population Mitotic Cells (%): 32%
  Population Normal (%): 97%
  Population Pyknosed Nuclei (%): 7%
  Population Tubulin-Different-Phenotype (%): 2%
  Total Cell Count: 337
[10]
  Population Apoptotic (%): 95%
  Population Fragmented Nuclei (%): 17%
  Population Healthy Nuclei (%): 69%
  Population Hoechst High Intensity Objects (%): 1%
  Population Membrane Permeable-Phenotype (%): 9%
  Population Mitochondria Different-Phenotype (%): 5%
  Population Mitotic Cells (%): 4%
  Population Normal (%): 98%
  Population Pyknosed Nuclei (%): 12%
  Population Tubulin-Different-Phenotype (%): 6%
  Total Cell Count: 187
[11]
  Population Apoptotic (%): 81%
  Population Fragmented Nuclei (%): 15%
  Population Healthy Nuclei (%): 69%
  Population Hoechst High Intensity Objects (%): 3%
  Population Membrane Permeable-Phenotype (%): 10%
  Population Mitochondria Different-Phenotype (%): 5%
  Population Mitotic Cells (%): 18%
  Population Normal (%): 96%
  Population Pyknosed Nuclei (%): 14%
  Population Tubulin-Different-Phenotype (%): 5%
  Total Cell Count: 382
[12]
  Population Apoptotic (%): 77%
  Population Fragmented Nuclei (%): 13%
  Population Healthy Nuclei (%): 67%
  Population Hoechst High Intensity Objects (%): 6%
  Population Membrane Permeable-Phenotype (%): 16%
  Population Mitochondria Different-Phenotype (%): 12%
  Population Mitotic Cells (%): 22%
  Population Normal (%): 93%
  Population Pyknosed Nuclei (%): 18%
  Population Tubulin-Different-Phenotype (%): 6%
  Total Cell Count: 197
